ChEMBL document CHEMBL3875207, “New derivatives of 7-chloroquinolin-4-amine with antiprotozoal activity” (Bioorg Med Chem, 2017)

Assays:
[1] = test system: Trypanosoma brucei rhodesiense; test: Antitrypanosomal activity against Trypanosoma brucei rhodesiense STIB900 bloodstream forms isolated from patient after 70 hrs by microplate alamar blue assay; type: functional; conditions: STIB900, 70 h
Summary of the method: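 MEM with 25 mM HEPES, 1 g/L extra glucose, non-essential amino acids, 0.2 mM 2-mercaptoethanol, 1 mM Na-pyruvate, 15% heat-inactivated horse serum; 4×10^3 bloodstream forms per well. Eleven 3-fold dilutions, 100 to 0.002 µg/mL; 70 h, 37°C, 5% CO2. Resazurin added, further 2-4 h; fluorescence ex 536/em 588 nm. IC50 by linear regression from sigmoidal dose-inhibition curves.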

[2] = Selectivity index, ratio of IC50 for rat L6 cells to IC50 for Trypanosoma brucei rhodesiense STIB900 bloodstream forms; type: toxicity, cell-based; conditions: read-out: Ratio IC50
Summary of the method: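 Ratio of L-6 cytotoxicity IC50 to T. b. rhodesiense STIB900 IC50. L-6: 4000 cells in RPMI 1640 with L-glutamine and 10% FBS, 70 h, then Alamar Blue 2 h. Trypanosomes: 4×10^3 bloodstream forms in supplemented MEM with 15% horse serum, 37°C, 5% CO2, 70 h, then Alamar Blue 2-4 h. Both read by fluorescence (ex 536/em 588 nm) over eleven 3-fold dilutions, 100 to 0.002 µg/mL.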

Plasmodium falciparum [3] = test: Antiplasmodial activity against chloroquine-sensitive Plasmodium falciparum NF54 infected in human RBC assessed as reduction in [3H]hypoxanthine incorporation preincubated for 48 hrs followed by [3H]hypoxanthine addition measured after 24 hrs by liquid scintillation counting method; type: functional
Summary of the method: (§1)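 Erythrocytic P. falciparum in RPMI 1640 without hypoxanthine with HEPES, NaHCO3, neomycin, Albumax (5 g/L) and washed human A+ red cells at 2.5% haematocrit, 0.3% parasitaemia. Compounds from DMSO stocks (10 mg/mL) tested as eleven 3-fold dilutions, 100 to 0.002 µg/mL. Incubation at 37°C under 4% CO2/3% O2/93% N2; 3H-hypoxanthine (0.5 µCi) added at 48 h, 24 h more, scintillation counting; IC50 by linear regression from sigmoidal curves.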

[4] = Selectivity index, ratio of IC50 for rat L6 cells to IC50 for chloroquine-sensitive Plasmodium falciparum NF54 infected in human RBC; type: toxicity, cell-based; conditions: read-out: Ratio IC50
Summary of the method: (§2)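 Ratio of the IC50 in rat L-6 myoblasts to the P. falciparum IC50. L-6: 4000 cells per well, RPMI 1640 with L-glutamine and 10% FBS, 70 h, Alamar Blue 2 h, fluorescence ex 536/em 588 nm. Both use eleven 3-fold dilutions, 100 to 0.002 µg/mL.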

Plasmodium falciparum [5] = test: Antiplasmodial activity against chloroquine/pyrimethamine-resistant Plasmodium falciparum K1 infected in human RBC assessed as reduction in [3H]hypoxanthine incorporation preincubated for 48 hrs followed by [3H]hypoxanthine addition measured after 24 hrs by liquid scintillation counting method; type: functional; summary of the method: as §1
[6] = Selectivity index, ratio of IC50 for rat L6 cells to IC50 for chloroquine/pyrimethamine-resistant Plasmodium falciparum K1 infected in human RBC; type: toxicity, cell-based; conditions: read-out: Ratio IC50; summary of the method: as §2
[7] = Cytotoxicity against rat L6 cells assessed as growth inhibition after 70 hrs by alamar blue assay; type: toxicity
Summary of the method: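 4000 L-6 cells per well in RPMI 1640 with 1% L-glutamine (200 mM) and 10% FBS. Eleven 3-fold dilutions spanning 100 to 0.002 µg/mL; 70 h incubation, controls checked microscopically. Alamar Blue added for 2 h more; fluorescence ex 536/em 588 nm. IC50 by linear regression from sigmoidal dose-inhibition curves.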

[8] = Resistance index, ratio of IC50 for chloroquine/pyrimethamine-resistant Plasmodium falciparum K1 infected in human RBC to IC50 for chloroquine-sensitive Plasmodium falciparum NF54 infected in human RBC; type: functional
Summary of the method: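 Resistance index is the ratio of the IC50 against K1 to the IC50 against NF54. Both IC50s come from the 3H-hypoxanthine incorporation assay run in parallel on the two strains.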

Row | SMILES | IC50 [1] [nM] | selectivity ratio [2] | IC50 (Plasmodium falciparum [3]) [nM] | selectivity ratio [4] | IC50 (Plasmodium falciparum [5]) [nM] | selectivity ratio [6] | IC50 at 70 h [7] [µM] | Ratio IC50 [8]
1 | CN1CCN(CCNc2ccnc3cc(Cl)ccc23)CC1 | 690 | 24.2 | 6.6 | 2540 | 36 | 465 | 16.7 | 5.45
2 | O=C(CN1CCCCCC1)NCCNc1ccnc2cc(Cl)ccc12 | 280 | 50.8 | 11 | 1290 | 55 | 258 | 14.2 | 5
3 | CN1CCN(CC(=O)N2CCN(c3ccnc4cc(Cl)ccc34)CC2)CC1 | 2020 | 39.5 | 140 | 570 | 280 | 285 | 79.8 | 2
4 | CN1CCN(CCCNc2ccnc3cc(Cl)ccc23)CC1 | 1140 | 15.9 | 3.1 | 5860 | 31 | 586 | 18.2 | 10
5 | Clc1ccc2c(NCCCN3CCCCCC3)ccnc2c1 | 780 | 25.6 | 6.3 | 3170 | 38 | 525 | 19.9 | 6.03
6 | CN1CCN(CC(=O)NCCNc2ccnc3cc(Cl)ccc23)CC1 | 18300 | 2.08 | 36 | 1060 | 2870 | 13.3 | 38.1 | 79.7
7 | CCCN(CCC)CC(=O)NCCNc1ccnc2cc(Cl)ccc12 | 940 | 23.4 | 14 | 1570 | 30 | 732 | 22 | 2.14
8 | Nc1nc(N)nc(Nc2ccc([As]3SCC(CO)S3)cc2)n1 (centres undefined) [MELARSOPROL] |  | 778 |  |  |  |  | 7.78 | 
9 | CCCN(CCC)CCNc1ccnc2cc(Cl)ccc12 | 140 | 107 | 3.3 | 4530 | 9.8 | 1520 | 14.9 | 2.97
10 | Clc1ccc2c(NCCN3CCCCCC3)ccnc2c1 | 590 | 22.4 | 3.3 | 4010 | 16 | 827 | 13.2 | 4.85
11 | CCCN(CCC)CC(=O)N1CCN(c2ccnc3cc(Cl)ccc23)CC1 | 1460 | 48.3 | 230 | 306 | 310 | 227 | 70.5 | 1.35
12 | O=C(CN1CCCCC1)NCCNc1ccnc2cc(Cl)ccc12 | 1280 | 18.5 | 11 | 2160 | 92 | 258 | 23.7 | 8.36
13 | Clc1ccc2c(N3CCN(CCN4CCCCCC4)CC3)ccnc2c1 | 1610 | 15.8 | 70 | 362 | 75 | 338 | 25.4 | 1.07
14 | CCN(CC)CCCC(C)Nc1ccnc2cc(Cl)ccc12 (centres undefined) [CHLOROQUINE] |  |  |  |  |  |  | 90.9 | 
15 | O=C(CN1CCCC1)NCCNc1ccnc2cc(Cl)ccc12 | 740 | 62.7 | 18 | 2580 | 75 | 618 | 46.4 | 4.17
16 | COc1cc([C@@H]2c3cc4c(cc3[C@H](O)[C@H]3COC(=O)[C@H]23)OCO4)cc(OC)c1OC [PODOFILOX] |  |  |  |  |  |  | 0.012 | 
17 | Clc1ccc2c(NCCNCCN3CCCCCC3)ccnc2c1 | 1280 | 59.5 | 11 | 6920 | 66 | 1150 | 76.1 | 6
18 | CCCN(CCC)CCN1CCN(c2ccnc3cc(Cl)ccc23)CC1 | 1070 | 53.1 | 110 | 517 | 88 | 646 | 56.8 | 0.8
